Calls of active or inactive are those of the source. No cut-off for these calls is given here.
Key:
Glucocorticoid receptor = biological target: T1, Glucocorticoid receptor (Homo sapiens, UniProt P04150); test: Antagonist activity at human GR ligand binding domain expressed in african green monkey COS7 cells in presence of Dexamethasone by Gal4 hybrid assay; assay type: cell-based, COS-7
T1 sequence (P04150 whole entry): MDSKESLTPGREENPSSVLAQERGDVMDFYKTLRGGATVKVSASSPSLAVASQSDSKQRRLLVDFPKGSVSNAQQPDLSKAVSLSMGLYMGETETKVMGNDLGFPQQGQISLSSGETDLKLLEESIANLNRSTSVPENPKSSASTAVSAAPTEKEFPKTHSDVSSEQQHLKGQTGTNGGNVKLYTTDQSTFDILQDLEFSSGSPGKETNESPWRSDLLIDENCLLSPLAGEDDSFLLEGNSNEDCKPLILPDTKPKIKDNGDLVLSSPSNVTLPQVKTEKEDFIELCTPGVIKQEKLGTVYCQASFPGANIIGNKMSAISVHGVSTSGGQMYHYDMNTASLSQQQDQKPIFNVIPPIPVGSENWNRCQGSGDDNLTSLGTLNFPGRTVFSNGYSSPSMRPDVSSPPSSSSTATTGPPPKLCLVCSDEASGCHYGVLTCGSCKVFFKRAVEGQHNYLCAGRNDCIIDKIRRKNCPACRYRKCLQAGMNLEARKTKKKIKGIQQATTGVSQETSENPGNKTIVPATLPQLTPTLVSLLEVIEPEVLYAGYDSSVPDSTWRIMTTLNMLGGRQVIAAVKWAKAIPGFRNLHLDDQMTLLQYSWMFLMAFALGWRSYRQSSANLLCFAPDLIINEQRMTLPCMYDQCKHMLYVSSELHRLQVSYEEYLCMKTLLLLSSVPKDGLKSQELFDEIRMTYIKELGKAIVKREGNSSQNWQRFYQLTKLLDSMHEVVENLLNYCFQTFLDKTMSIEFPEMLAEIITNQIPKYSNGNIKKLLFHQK

[1] = biological target: T2, Mineralocorticoid receptor (Homo sapiens) (UniProt P08235); test: Agonist activity at human MR ligand binding domain receptor expressed in african green monkey COS7 cells by Gal4 hybrid assay; assay type: cell-based; settings: COS-7
T2 sequence (whole entry): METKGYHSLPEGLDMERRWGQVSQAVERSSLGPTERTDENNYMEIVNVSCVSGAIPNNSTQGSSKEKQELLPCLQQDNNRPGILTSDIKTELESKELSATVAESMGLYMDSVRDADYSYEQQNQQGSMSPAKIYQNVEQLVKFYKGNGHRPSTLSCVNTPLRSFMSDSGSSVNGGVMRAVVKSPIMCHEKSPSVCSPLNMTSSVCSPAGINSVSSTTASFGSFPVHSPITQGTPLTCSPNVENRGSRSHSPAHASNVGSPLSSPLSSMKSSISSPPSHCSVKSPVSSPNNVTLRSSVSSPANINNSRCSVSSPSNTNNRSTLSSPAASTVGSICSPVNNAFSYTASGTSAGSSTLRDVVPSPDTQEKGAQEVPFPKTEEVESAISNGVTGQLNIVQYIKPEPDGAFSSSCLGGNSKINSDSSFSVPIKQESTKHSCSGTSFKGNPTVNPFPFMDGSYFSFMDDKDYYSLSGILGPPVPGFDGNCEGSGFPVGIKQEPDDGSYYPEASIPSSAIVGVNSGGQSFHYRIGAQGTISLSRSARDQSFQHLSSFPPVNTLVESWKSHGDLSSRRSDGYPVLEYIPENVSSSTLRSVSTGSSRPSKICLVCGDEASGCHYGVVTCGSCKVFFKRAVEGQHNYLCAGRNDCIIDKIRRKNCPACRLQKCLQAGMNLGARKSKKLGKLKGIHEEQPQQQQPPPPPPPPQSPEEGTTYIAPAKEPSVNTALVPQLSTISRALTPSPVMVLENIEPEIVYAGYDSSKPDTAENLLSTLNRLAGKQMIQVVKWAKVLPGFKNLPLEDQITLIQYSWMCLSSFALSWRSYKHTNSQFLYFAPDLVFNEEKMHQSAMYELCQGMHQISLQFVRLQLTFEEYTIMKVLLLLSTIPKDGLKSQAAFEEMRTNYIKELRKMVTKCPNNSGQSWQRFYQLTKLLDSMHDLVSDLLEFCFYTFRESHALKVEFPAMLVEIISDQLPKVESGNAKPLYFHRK
In short: (§1)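 Gal4-steroid receptor LBD fusion plasmid plus GAL4_UAS (5 copies, E1b TATA)-luciferase reporter, 50 ng/well each, transfected 16 h into COS-7 cells grown in phenol red-free DMEM with 10% charcoal/dextran-treated FBS. Compound treatment 20 h, then luciferase read-out. Antagonist mode uses 3 nM aldosterone (hMR) or 5 nM 17β-estradiol (hER). Values are the average of at least duplicate determinations.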

[2] = biological target: T3, Mineralocorticoid receptor (Homo sapiens, UniProt P08235); test: Antagonist activity at human MR ligand binding domain expressed in african green monkey COS7 cells in presence of aldosterone by Gal4 hybrid assay; assay type: cell-based, COS-7; in short: as §1
T3 sequence (P08235 whole entry): T2 sequence (whole entry)

[3] = biological target: T4, Estrogen receptor (Homo sapiens) (UniProt P03372); test: Agonist activity at human ER ligand binding domain expressed in african green monkey COS7 cells by Gal4 hybrid assay; assay type: cell-based; settings: COS-7; in short: as §1
T4 sequence (whole entry): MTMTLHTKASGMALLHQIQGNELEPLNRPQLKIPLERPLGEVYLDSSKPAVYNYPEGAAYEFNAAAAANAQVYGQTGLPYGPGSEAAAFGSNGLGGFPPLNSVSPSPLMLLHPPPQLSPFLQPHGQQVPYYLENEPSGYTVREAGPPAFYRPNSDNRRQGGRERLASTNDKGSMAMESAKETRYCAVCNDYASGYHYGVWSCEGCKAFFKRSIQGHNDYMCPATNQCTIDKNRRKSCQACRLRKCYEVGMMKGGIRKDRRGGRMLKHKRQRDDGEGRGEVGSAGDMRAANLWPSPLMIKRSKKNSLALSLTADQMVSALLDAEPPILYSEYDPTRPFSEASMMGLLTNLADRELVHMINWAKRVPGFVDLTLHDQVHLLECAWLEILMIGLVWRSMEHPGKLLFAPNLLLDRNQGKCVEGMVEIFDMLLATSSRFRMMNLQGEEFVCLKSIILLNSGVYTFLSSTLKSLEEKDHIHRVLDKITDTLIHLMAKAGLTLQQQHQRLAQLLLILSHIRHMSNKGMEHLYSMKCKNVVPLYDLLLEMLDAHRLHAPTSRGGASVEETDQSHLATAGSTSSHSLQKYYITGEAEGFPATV

Estrogen receptor = biological target: T5, Estrogen receptor (Homo sapiens, UniProt P03372); test: Antagonist activity at human ER ligand binding domain expressed in african green monkey COS7 cells in presence of 17-beta-estradiol by Gal4 hybrid assay; assay type: cell-based, COS-7; in short: as §1
T5 sequence (P03372 whole entry): T4 sequence (whole entry)

Androgen receptor = biological target: T6, Androgen receptor (Homo sapiens, UniProt P10275)
T6 sequence (P10275 whole entry): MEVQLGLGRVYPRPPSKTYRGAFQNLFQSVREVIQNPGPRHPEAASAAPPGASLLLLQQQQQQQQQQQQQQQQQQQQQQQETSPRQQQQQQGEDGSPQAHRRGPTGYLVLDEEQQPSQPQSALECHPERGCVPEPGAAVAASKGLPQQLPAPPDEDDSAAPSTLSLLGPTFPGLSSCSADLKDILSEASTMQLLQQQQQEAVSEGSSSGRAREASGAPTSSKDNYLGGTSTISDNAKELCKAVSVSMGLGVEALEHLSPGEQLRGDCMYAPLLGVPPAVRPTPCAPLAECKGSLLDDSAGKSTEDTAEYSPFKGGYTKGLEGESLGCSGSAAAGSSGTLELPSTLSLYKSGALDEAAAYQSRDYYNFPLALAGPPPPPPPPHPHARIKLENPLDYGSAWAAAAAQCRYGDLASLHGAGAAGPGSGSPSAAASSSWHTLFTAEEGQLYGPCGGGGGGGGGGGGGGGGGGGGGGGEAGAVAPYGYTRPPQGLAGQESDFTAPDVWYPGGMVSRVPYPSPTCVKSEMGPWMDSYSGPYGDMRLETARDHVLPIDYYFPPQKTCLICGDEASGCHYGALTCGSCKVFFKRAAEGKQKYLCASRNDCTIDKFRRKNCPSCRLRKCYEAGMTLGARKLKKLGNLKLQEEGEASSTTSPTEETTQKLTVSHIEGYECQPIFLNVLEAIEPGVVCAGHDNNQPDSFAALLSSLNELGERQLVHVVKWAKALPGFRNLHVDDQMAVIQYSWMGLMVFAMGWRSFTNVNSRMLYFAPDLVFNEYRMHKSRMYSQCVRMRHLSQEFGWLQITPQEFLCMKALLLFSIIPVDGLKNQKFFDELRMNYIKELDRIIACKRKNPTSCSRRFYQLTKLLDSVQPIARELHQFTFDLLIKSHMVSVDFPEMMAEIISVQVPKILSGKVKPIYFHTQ

IC50 (Glucocorticoid receptor): 85 nM
Activity [1]: inactive
IC50 [2]: 1600 nM
Activity [3]: inactive
IC50 (Estrogen receptor): 1900 nM
IC50 (Androgen receptor): 6.1 nM
Compound: COC[C@]1(OC)CC[C@H]2[C@@H]3CCC4=CC(=O)CCC4=C3[C@@H](c3ccc(/C=N/O)cc3)C[C@@]21C [ASOPRISNIL]
